# OXTR ag = activates the human oxytocin receptor; CHO-OTR cells, Fluo-8 calcium fluorescence; normalized: DMSO 0%, oxytocin 100%; P30559; hit rate 0.32% among 320,000; AID 2435; activation, % at 3 µM;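 active = activation above the mean of all tested compounds plus 3 SD, cutoff set per screening run, cut at about 20% in these data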;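 note: peak over basal fluorescence ratio from a 100 s FLIPR kinetic read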
# Target sequence (P30559 whole entry, looked up): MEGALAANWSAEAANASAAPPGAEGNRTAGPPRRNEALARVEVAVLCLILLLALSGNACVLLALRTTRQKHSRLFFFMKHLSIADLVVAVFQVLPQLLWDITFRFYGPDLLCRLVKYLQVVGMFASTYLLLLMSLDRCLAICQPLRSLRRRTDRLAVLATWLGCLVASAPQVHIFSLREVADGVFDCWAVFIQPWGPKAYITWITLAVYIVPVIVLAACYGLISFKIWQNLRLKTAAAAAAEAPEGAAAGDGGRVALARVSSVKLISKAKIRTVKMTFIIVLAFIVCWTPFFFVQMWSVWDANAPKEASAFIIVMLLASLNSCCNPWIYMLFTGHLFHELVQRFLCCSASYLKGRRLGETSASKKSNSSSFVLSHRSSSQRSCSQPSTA
# TRPN1 ag = activates the zebrafish TRPN1 channel; hit rate 0.18% among 220,000; HEK293 zebrafish TRPN1-YFP, Fluo-8 calcium fluorescence; 100% = response to 87 µM carbachol; activation, % at 3 µM; AID 1424;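 active = activation above its plate's cutoff, the mean activation of test wells on that plate plus 3 SD, cut at about 19% in these data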;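 note: 0% = DMSO alone and 100% = 87 µM carbachol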
#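 Control set: carbachol 87 µM as high control, DMSO as low control; system: HEK293 stable line with zebrafish TRPN1-YFP; read-out: % activation versus carbachol response; detection: intracellular calcium fluorescence with Fluo-8; doses: single test compound dose, 3 µM nominal, 0.3% DMSO; schedule: dye 1 h 37 °C plus 30 min RT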
# V1aR counter = activates human V1a receptor in oxytocin agonist counter-screen. P37288. CHO-V1R cells, Fluo-8 calcium fluorescence, agonist mode; 0% DMSO, 100% 3 nM vasopressin. activation, % at 3 µM. hit rate 0.25% among 320,000. AID 2797;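 active = activation above the mean activation of all tested compounds plus 3 SD, per screening run, cut at about 20% in these data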;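 note: signal is peak over basal fluorescence ratio across a 100 second FLIPR read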
# OXTR potentiator = potentiates the human oxytocin receptor response | P30559 | CHO-OTR cells, Fluo-8 calcium fluorescence, potentiator mode; 0% = oxytocin EC15, 100% = EC100 | activation, % at 3 µM | hit rate 0.061% among 320,000 | AID 2445;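 active = activation above that plate's cutoff, the mean activation of tested compounds plus 3 SD, cut at about 6.6% in these data, passing the limit was not always enough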;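 note: 100% uses oxytocin at 75 nM as the full agonist control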
#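 System: human OTR in CHO cells; Also added: sub-maximal oxytocin, roughly EC15; Timing: compound 6 min at room temperature before oxytocin, 100 s read; Technique: Fluo-8 intracellular calcium fluorescence, ex 470-495, em 515-575 nm; Controls: oxytocin EC15 low and EC100 high; Replication: singlicate.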
# TRPML3 agonist = activates the human TRPML3 channel | HEK293 TRPML3-YFP, Fluo-8 calcium fluorescence; 100% = the carbachol control signal | activation, % at 3 µM | hit rate 0.29% among 220,000 | AID 1448;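 active = activation above its plate's cutoff, the mean activation of the plate's test wells plus 3 SD, cut at about 12% in these data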;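 note: 0% = DMSO only wells and 100% = carbachol wells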
#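 Material: HEK293 cells stably carrying human TRPML3-YFP; compound dosing: single dose, 3 µM final nominal compound, 0.3% DMSO final; incubation: 1-h 37 °C dye load, 5-s basal, 120-s post-compound reads; technique: Fluo-8 intracellular calcium fluorescence, excitation 470-495 nm, emission 515-575 nm; read-out basis: percent activation from peak-to-basal fluorescence ratio, scaled between DMSO and carbachol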
# Active calls of the source: *; · = no result given. In the library only some 0.55% were active in any assay of this set; here they are far more common.
SMILES,OXTR ag,TRPN1 ag,V1aR counter,OXTR potentiator,TRPML3 agonist
CC1(c2ccc(OC(F)F)cc2)NC(=O)N(CC(=O)Nc2ccc3c(c2)OCO3)C1=O (centres undefined),39*,30*,45*,-10,26*
CCc1ccc(Nc2n[n+](-c3ccccc3)c(-c3ccc(OCc4ccccc4)cc3)s2)cc1,-2,·,-1,-9,·
CC1(C(=O)OCC(=O)c2c[nH]c3ccccc23)CC1(Cl)Cl (centres undefined),0,0,1,-3,1
O=C(NC(Nc1nc2ccc([N+](=O)[O-])cc2s1)(C(F)(F)F)C(F)(F)F)c1ccccc1Cl,2,23*,5,-11,23*
CC(C)(C)C(=O)NC(=S)NNC(=O)c1sc2ccccc2c1Cl,99*,49*,112*,-21,23*
CN1CCN(C2=CC3=CC(=C(C#N)C#N)CCC3CC2)CC1 (centres undefined),·,617*,·,·,329*
Cc1c(NC(=O)CSc2ccccc2F)c(=O)n(-c2ccccc2)n1C,1,0,1,11,0
C=C1C(C(=O)Nc2ccccc2)C1C(=O)Nc1ccccc1 (centres undefined),-1,-1,1,-1,0
CCN(CC)C(=O)C1CCN(c2ncnc3c2cnn3-c2ccc(C)cc2C)CC1,-1,0,-1,-12,1
Cc1ccc(NC(=S)NNc2ncc(C(F)(F)F)cc2Cl)c(C)c1,9,0,4,-16,0
Cc1nnc(SCC(=O)N(CC(C)C)C2CCS(=O)(=O)C2)s1 (centres undefined),0,·,0,-2,·
CCOC(=O)c1c(CSC(=N)N)n(-c2ccc(C)cc2)c2cc(Br)c(OC(C)=O)cc12,32*,6,22*,-23,2
COc1ccc(N2CCN(CCCNC(=O)C(=O)c3c(C)n(C)c4ccccc34)CC2)cc1,0,·,-1,-6,·
CC(=O)Nc1cccc(C(=O)/C=C/c2ccc(N(C)C)cc2)c1,195*,44*,132*,-19,20*
CCc1ccc(CN2CCCC(CNC(=O)c3cccc(OC)c3OC)C2)cc1 (centres undefined),0,·,3,-2,·
CC(=O)c1cccc(NC(=O)CSc2nnc(-c3ccncc3)o2)c1,1,·,1,-1,·
COc1cc2nc(/C=C/c3ccc(N(C)C)cc3)sc2cc1SC,21*,8,17,-11,7
CCN(CC)c1ccc2c(c1)OC(N)=C(C#N)C2c1cccnc1 (centres undefined),52*,12,33*,-12,8
CC(=O)Nc1sc2c(c1-c1nc3ccccc3s1)CCN(C(C)C)C2,1,24*,1,-3,9
COc1ccc(Nc2nc(N)nc(CSc3nncn3C)n2)cc1,0,-1,0,-2,1
COc1ccc(N=CC2=C(Nc3ccc(OC)cc3)c3c(C)nn(-c4ccccn4)c3CC2)cc1,10,6,21*,-7,6
COc1ccc(C2C=C(c3cccs3)Nc3nc(CCCO)nn32)cc1 (centres undefined),47*,3,51*,-4,1
O=C(CN1C(=O)C2C3CC(C(Br)C3Br)C2C1=O)N1CCN(Cc2ccccc2)CC1 (centres undefined),15,27*,1,-17,8
COCC(=O)Oc1c(S(=O)(=O)c2ccccc2)c(C)nn1C(C)(C)C,1,·,1,-1,·
COC(=O)C1=C(C)N(Cc2ccccc2)C(=NCC(C)C)N[C@H]1c1cccc(F)c1,31*,·,23*,-11,·
OCCNCc1c(OCc2ccc(Cl)cc2)ccc2ccccc12,30*,·,30*,-20,·
COc1cc(CNCCc2ccccc2)ccc1OCc1ccc(Cl)nc1,15,1,7,-10,0
N#CC(C#N)=C1C=C2C=C(N3CCOCC3)CCC2CC1 (centres undefined),·,169*,·,·,74*
CCOC(=O)CN1C(=O)S/C(=C/c2ccc3c(c2)n(C)c(=O)n3C)C1=O,1,0,0,-2,0
